From ChEMBL document CHEMBL1135766, “Synthesis of conformationally constrained analogues of linezolid: structure-activity relationship (SAR) studies on selected novel tricyclic oxazolidinones” (2002) come the findings set out here.

For assay [1], the system named is Staphylococcus aureus. Description: In vitro antibacterial activity against methicillin resistant Staphylococcus aureus ATCC 33591 (S. a. 019). It is filed as functional. In short, it runs like this: (§1)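 Broth microdilution MIC per NCCLS guidelines in Mueller Hinton medium. Doubling dilutions from 256 to 1 μg/mL, inoculum (1–5) × 10⁵ CFU/mL, incubated overnight in ambient air at 35 °C. MIC is the lowest concentration giving complete growth inhibition. Linezolid and vancomycin served as controls.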

The test system of the next assay is Mus musculus. Description: In vivo antibacterial activity in a murine systemic infection model (95%confidence limits). In kind it is functional. In short, it runs like this:
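Female Swiss Albino mice (22–25 g, n = 6) were infected intraperitoneally with 0.5 mL S. aureus ATCC 29213. The inoculum was grown 2–3 h at 35 °C in BHI broth and adjusted to 100 × LD50 in 5% hog gastric mucin. Compound was suspended in 0.25% carboxymethyl cellulose and given orally 1 and 6 h post-infection; controls received saline. Cumulative mortality was scored over 48 h, and ED50 was derived by linear regression.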

For assay [2], the system named is Staphylococcus aureus. Briefly: In vitro antibacterial activity against Staphylococcus aureus ATCC 29213 (S. a. 035). It is filed as functional. The gist of the method:
(§2)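 Broth microdilution per NCCLS guidelines in Mueller Hinton medium. Doubling dilutions 256–1 μg/mL; inoculum (1–5) × 10⁵ CFU/mL; plates incubated overnight at 35 °C in ambient air. MIC read as the lowest concentration giving complete growth inhibition. Linezolid and vancomycin served as controls.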

The test system of assay [3] is Enterococcus faecium. Description: In vitro antibacterial activity against Enterococcus faecium ATCC 12202 (E.fm 154) vancomycin resistant. In kind it is functional, enterococcus fecium. In short, it runs like this:
as §1

Assay [4] concerns Staphylococcus aureus. Description: In vitro antibacterial activity against Staphylococcus aureus ATCC 49951 (S. a. 213). It is filed as functional. In short, it runs like this: as §1
Assay [5] has as its system Enterococcus faecalis. Description: In vitro antibacterial activity against Enterococcus faecalis ATCC 29212 (E. f. 034) vancomycin sensitive. In kind it is functional. In short, it runs like this:
as §1

Assay [6] has as its system Enterococcus faecalis. Description: In vitro antibacterial activity against Enterococcus faecalis ATCC 29212 (E. f. 153) vancomycin sensitive. It is filed as functional. The gist of the method: as §2
Assay [7] concerns Enterococcus faecalis. Briefly: In vitro antibacterial activity against Enterococcus faecalis NCTC 12201 (E. f. 153) vancomycin resistant. In kind it is functional. In short, it runs like this: as §1
Assay [8] deals with Enterococcus faecium. Briefly: In vitro antibacterial activity against Enterococcus faecium ATCC 12202 (E.fm 154) vancomycin resistant.

Values after ≈ are worked out from the molar mass of the structure shown.

Turning to `CO/C(S)=N\C[C@H]1CN(c2cc(F)c3c(c2)OC[C@@H]2CCCN32)C(=O)O1`, the MIC was found to be 0.5 µg/mL (≈ 1.31 µM) with Staphylococcus aureus [1]; 1 µg/mL (≈ 2.62 µM) in the assay on Staphylococcus aureus [2]; 0.5 µg/mL (≈ 1.31 µM) with Enterococcus faecium [3]; 1 µg/mL (≈ 2.62 µM) against Staphylococcus aureus [4]; 0.5 µg/mL (≈ 1.31 µM) in the assay on Enterococcus faecalis [5]; 0.5 µg/mL (≈ 1.31 µM) in the assay with Enterococcus faecalis [6]. The compound also registered a median effective dose (ED50) with Mus musculus of 4.85 mg/kg.

Consider `CS/C(S)=N\C[C@H]1CN(c2cc(F)c3c(c2)OC[C@@H]2CCCN32)C(=O)O1`, for which the MIC in the assay with Staphylococcus aureus [1] was 1 µg/mL (≈ 2.52 µM); in the assay on Staphylococcus aureus [2], 2 µg/mL (≈ 5.03 µM); against Enterococcus faecalis [7], 1 µg/mL (≈ 2.52 µM); in the assay with Staphylococcus aureus [4], 1 µg/mL (≈ 2.52 µM); in the assay on Enterococcus faecalis [5], 1 µg/mL (≈ 2.52 µM); against Enterococcus faecalis [6], 1 µg/mL (≈ 2.52 µM). The compound also yielded an ED50 in the assay on Mus musculus of 30 mg/kg.

For the compound `O=C1CCC(=O)N1C[C@H]1CN(c2cc(F)c3c(c2)OC[C@@H]2CCCN32)C(=O)O1`, the MIC against Staphylococcus aureus [1], against Enterococcus faecium [8], against Staphylococcus aureus [2], against Enterococcus faecalis [7], against Staphylococcus aureus [4] and against Enterococcus faecalis [5] was more than 32 µg/mL throughout.

What is called MIC is the smallest concentration in the dilution series that meets the test's criterion for growth inhibition. Low values mean a more susceptible organism, high ones a less susceptible organism. For orientation: ED50 means the dose at which the effect has come halfway, by size or by number of responders. Higher therefore signals a need for a large dose.
